Assay [1] has as its target Epidermal growth factor receptor (Homo sapiens, UniProt P00533). The experiment in a line: Inhibition of in vitro activity of EGFr enzyme from A431 cells in presence of 5 uM ATP. The assay is classed as cell-based, A-431. The method, boiled down:
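EGFr from human A431 shed membrane vesicles, solubilised in 4% Triton X-100/10% glycerol; 10 μg vesicle protein. Buffer 20 mM HEPES pH 7.4, 15 mM MgCl2, 4 mM MnCl2, 0.02% BSA, 5 μM [32P]ATP, 25 μg Glu:Ala:Tyr (6:3:1) copolymer, 250 ng EGF. 10 min at room temperature; TCA/pyrophosphate quench, filter wash, scintillation counting; autophosphorylation controls included.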

The target in assay [2] is Tyrosine-protein kinase Lck (Bos taurus). As to the kind of experiment: In vitro inhibition of protein-tyrosine activity of p56lck enzyme in presence of 50 uM ATP.

Where only a bound is given, the exact number is not on record here.

Epidermal growth factor receptor, sequence (P00533 whole entry): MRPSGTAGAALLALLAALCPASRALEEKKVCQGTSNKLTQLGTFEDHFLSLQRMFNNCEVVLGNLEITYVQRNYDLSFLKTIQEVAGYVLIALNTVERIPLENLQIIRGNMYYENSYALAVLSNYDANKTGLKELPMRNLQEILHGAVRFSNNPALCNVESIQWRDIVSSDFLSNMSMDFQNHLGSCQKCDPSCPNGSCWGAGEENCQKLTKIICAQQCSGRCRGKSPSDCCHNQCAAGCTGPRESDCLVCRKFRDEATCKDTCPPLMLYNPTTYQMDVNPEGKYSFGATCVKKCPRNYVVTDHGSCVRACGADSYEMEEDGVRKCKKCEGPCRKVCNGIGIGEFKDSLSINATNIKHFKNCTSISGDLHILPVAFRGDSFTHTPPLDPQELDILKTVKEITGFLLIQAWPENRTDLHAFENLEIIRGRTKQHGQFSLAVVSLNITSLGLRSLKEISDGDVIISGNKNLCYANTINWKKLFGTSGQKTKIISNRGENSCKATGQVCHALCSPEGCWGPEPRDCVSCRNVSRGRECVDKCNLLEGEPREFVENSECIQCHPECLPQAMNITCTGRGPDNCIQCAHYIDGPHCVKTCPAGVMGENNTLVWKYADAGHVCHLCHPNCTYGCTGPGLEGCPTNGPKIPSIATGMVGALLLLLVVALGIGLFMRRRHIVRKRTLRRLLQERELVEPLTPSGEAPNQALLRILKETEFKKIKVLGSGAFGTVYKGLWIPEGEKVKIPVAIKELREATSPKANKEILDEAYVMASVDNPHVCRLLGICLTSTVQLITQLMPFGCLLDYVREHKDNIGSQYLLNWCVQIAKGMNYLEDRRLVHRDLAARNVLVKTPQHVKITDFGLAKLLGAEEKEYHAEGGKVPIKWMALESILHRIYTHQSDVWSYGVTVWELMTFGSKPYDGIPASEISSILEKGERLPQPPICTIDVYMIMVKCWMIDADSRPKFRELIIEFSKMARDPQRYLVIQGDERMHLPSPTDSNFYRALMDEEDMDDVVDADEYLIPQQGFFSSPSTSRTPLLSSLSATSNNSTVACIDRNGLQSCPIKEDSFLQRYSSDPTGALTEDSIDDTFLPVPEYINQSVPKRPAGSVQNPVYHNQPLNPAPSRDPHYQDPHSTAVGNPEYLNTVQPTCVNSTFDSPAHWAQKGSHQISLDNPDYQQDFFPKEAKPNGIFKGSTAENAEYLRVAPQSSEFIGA

One may read the IC50 as the concentration needed to halve the response being measured. As for `COc1ccc(N)c2oc(-c3ccc(N)cc3)cc(=O)c12`, the IC50 in assay [1] is > 100 µM.

Consider `O=c1cc(-c2ccc([N+](=O)[O-])cc2)oc2c([N+](=O)[O-])cc(O)cc12`, for which the IC50 in assay [2] is > 2000 µM.

Regarding `Nc1ccc(-c2cc(=O)c3cccc(N)c3o2)cc1`, the IC50 in assay [2] is 123 µM; in assay [1] it was > 100 µM.

On to `Nc1ccc(-c2cc(=O)c3c(O)ccc(N)c3o2)cc1`, for which the IC50 in assay [2] is 326 µM; in assay [1] it was > 100 µM.

For `Nc1cccc(-c2cc(=O)c3cc(N)ccc3o2)c1`, the IC50 was 200 µM in assay [2] and > 100 µM in assay [1].

As for `Nc1ccc(-c2cc(=O)c3cc(N)ccc3o2)cc1`, the IC50 in assay [2] stood at 103 µM; in assay [1], 8.7 µM.

For the molecule `O=c1cc(-c2ccc([N+](=O)[O-])cc2)oc2ccc([N+](=O)[O-])cc12`, in assay [2], the IC50 is > 2000 µM.

For `Nc1ccc(-c2cc(=O)c3cc(O)cc(N)c3o2)cc1`, the IC50 in assay [2] is 117 µM; in assay [1] it was > 100 µM.

Turning to `O=c1cc(-c2ccc([N+](=O)[O-])cc2)oc2c([N+](=O)[O-])cccc12`, in assay [2], the IC50 is > 2000 µM.

Turning to `Nc1cccc(-c2cc(=O)c3cc(N)c(O)cc3o2)c1`, the IC50 is 502 µM in assay [2] and > 100 µM in assay [1].

On to `Nc1cccc(-c2cc(=O)c3c(N)c(O)c(N)cc3o2)c1`, for which the IC50 in assay [2] came to 46 µM; in assay [1], 7.8 µM.

For the molecule `Nc1ccc(-c2cc(=O)c3cc(N)c(O)c(N)c3o2)cc1`, the IC50 in assay [2] was 754 µM; in assay [1], > 100 µM.

As to `COc1cc(N)c2oc(-c3ccc(N)cc3)cc(=O)c2c1`, the IC50 in assay [2] was 382 µM; in assay [1] it was > 100 µM.

On to `Nc1ccc(-c2cc(=O)c3ccc(O)c(N)c3o2)cc1`, for which the IC50 in assay [2] is 328 µM; in assay [1], > 100 µM.

Turning to `Nc1ccc(-c2cc(=O)c3c(N)c(O)c(N)cc3o2)cc1`, the figures for the IC50 in assay [2] and in assay [1] were 18 µM and > 100 µM, respectively.

Take `Nc1ccc(-c2cc(=O)c3cc(N)c(O)cc3o2)cc1`: the figures for the IC50 in assay [2] and in assay [1] were 141 µM and 14.1 µM, respectively.

On to `O=c1cc(-c2ccc([N+](=O)[O-])cc2)oc2c([N+](=O)[O-])ccc(O)c12`, for which the IC50 in assay [2] is > 2000 µM.

As to `Nc1ccc(-c2cc(=O)c3cc(N)cc(N)c3o2)cc1`, the IC50 in assay [2] was 106 µM; in assay [1] it was > 100 µM.

`O=c1cc(-c2ccc([N+](=O)[O-])cc2)oc2ccc([N+](=O)[O-])c(O)c12`: in assay [2], the concentration for half-maximal inhibition (IC50) is > 2000 µM.

Regarding `COc1ccc([N+](=O)[O-])c2oc(-c3ccc([N+](=O)[O-])cc3)cc(=O)c12`, in assay [2], the IC50 is > 2000 µM.

With `O=c1cc(-c2ccc([N+](=O)[O-])cc2)oc2c([N+](=O)[O-])c(O)ccc12`, the IC50 in assay [2] is 1880 µM.

As for `Nc1ccc(-c2cc(=O)c3c(O)c(N)ccc3o2)cc1`, the IC50 was 223 µM in assay [2] and > 100 µM in assay [1].

As to `COc1cc(N)c2oc(-c3cccc(N)c3)cc(=O)c2c1`, the IC50 in assay [1] is > 100 µM.

Consider `O=c1cc(-c2ccc([N+](=O)[O-])cc2)oc2cc(O)c([N+](=O)[O-])cc12`, for which, in assay [2], the IC50 is > 2000 µM.

Turning to `COc1cc([N+](=O)[O-])c2oc(-c3ccc([N+](=O)[O-])cc3)cc(=O)c2c1`, the half-maximal inhibitory concentration (IC50) in assay [2] was > 2000 µM.

Source of the values: ChEMBL document CHEMBL1127357, “Synthesis and biochemical evaluation of a series of aminoflavones as potential inhibitors of protein-tyrosine kinases p56lck, EGFr, and p60v-src” (J Med Chem, 1994).
